TAAR1 antagonist: human TAAR1 antagonists, primary screen, Fluo-8 calcium fluorescence, CHO RD-HGA16 cells; antagonist; inhibition, % at 3 µM; 1.5% of 360,000 active; AID 624466, 2012;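 active = inhibition above a per-plate cutoff, the mean inhibition of test compounds on that plate plus 3 SD, cut at about 49% in these data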;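 note: 0% = DMSO plus EC80 beta-PEA response and 100% = DMSO alone without agonist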
Target sequence (Q96RJ0 whole entry, looked up): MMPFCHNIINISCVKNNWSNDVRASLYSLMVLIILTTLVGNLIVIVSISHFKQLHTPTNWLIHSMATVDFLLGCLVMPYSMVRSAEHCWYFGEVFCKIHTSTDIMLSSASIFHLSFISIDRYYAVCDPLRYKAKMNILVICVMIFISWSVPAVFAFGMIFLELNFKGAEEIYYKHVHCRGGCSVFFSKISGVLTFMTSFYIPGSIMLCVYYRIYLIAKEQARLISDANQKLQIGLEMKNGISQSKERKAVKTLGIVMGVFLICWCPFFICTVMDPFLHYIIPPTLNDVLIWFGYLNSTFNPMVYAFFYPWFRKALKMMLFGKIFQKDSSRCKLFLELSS
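Test system: RD-HGA16 CHO cells with stable hTAAR1 and Gα16 / Probe or stimulus: EC80 β-phenethylamine stimulus / Times: seeding 17-24 h prior, 75-min 37 °C, 30-min RT dye loading / Detection: Fluo-8 calcium-sensitive fluorescence / Read-out basis: % inhibition scaled between DMSO and EC80 PEA controls / Repeats: singlicate, one well per test compound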
GPR7 antagonist: GPR7 receptor antagonists, primary screen, cell-based, fluorescence, single concentration; GPR7-expressing cells, fluorescence antagonist assay; inhibition, % at 4.4 µM; 1.1% of 290,000 active; AID 1861, 2009; in the data active = inhibition above about 16%, passing the limit was not always enough;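 note: cells stimulated with the agonist NPW; 0% = agonist with vehicle and 100% = vehicle without agonist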
Target sequence (P48145 whole entry, looked up): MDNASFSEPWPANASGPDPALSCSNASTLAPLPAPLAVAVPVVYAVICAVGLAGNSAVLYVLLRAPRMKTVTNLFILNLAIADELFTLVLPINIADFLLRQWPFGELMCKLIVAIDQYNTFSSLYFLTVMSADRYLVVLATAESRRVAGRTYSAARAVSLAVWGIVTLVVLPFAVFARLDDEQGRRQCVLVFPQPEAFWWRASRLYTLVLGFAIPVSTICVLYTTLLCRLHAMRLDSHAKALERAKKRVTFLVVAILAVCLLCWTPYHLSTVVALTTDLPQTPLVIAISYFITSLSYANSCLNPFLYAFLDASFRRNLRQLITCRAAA
CHO parental Ca: ATP-evoked calcium signal inhibitors, parental CHO, primary screen, counter-screen for OX1R antagonist project, cell-based, fluorescence, Fluo-8 calcium dye; AID 463079, 2010; 0.63% of 330,000 active; inhibition, % at 5.6 µM; parental CHO-K1, ATP-induced calcium, Fluo-8 fluorescence;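 active = inhibition above that plate's mean sample inhibition plus 3 SD, cut at about 26% in these data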;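 note: 0% = ATP-challenged DMSO wells and 100% = DMSO wells without ATP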
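material = parental CHO cells | also added = ATP as calcium-mobilizing challenge | dosing = single point at 5.6 µM | detection = intracellular calcium via Fluo-8 no-wash fluorescent dye | read-out = % inhibition | benchmarks = low control ATP plus DMSO, high control DMSO only | repeats = one well per compound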
TAAR1 ag: human TAAR1 agonists, primary screen, Fluo-8 calcium fluorescence, CHO RD-HGA16 cells | Trace amine-associated receptor 1 (Homo sapiens), Q96RJ0 | vehicle wells 0%, saturating PEA agonist 100% | activation, % at 3 µM | 0.99% of 360,000 active;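 active = activation above the mean activation of all test compounds in the run plus 3 SD, cut at about 38% in these data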
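test system = CHO RD-HGA16 cells carrying human TAAR1 plus Gα16 | schedule = 17-24 h seeding, 75 min 37 °C dye, 30 min RT | compound dosing = 3 µM single concentration | control set = DMSO and PEA EC100 | replicates = n 1 | signal = Fluo-8 fluorescence, 5 s baseline then 140 s kinetic read | measure = percent activation vs PEA EC100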
OX1R antag-1: OX1R (HCRTR1) antagonists, primary screen, fluorescence, CHO/OX1R cells, Fluo-8 calcium, orexin A; 0.43% of 330,000 active; Fluo-8 calcium fluorescence; AID 434989, 2010; inhibition, % at 5 µM; Orexin/Hypocretin receptor type 1 (Homo sapiens), O43613;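 active = inhibition above its plate's threshold, mean inhibition of all tested compounds on the plate plus 3 SD, cut at about 37% in these data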;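 note: 0% = orexin A challenge wells and 100% = SB-334867-A antagonist wells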
OX1R antag-2: antagonists of human orexin 1 receptor (OX1R); OX1R-expressing cells, FRET antagonist read-out; inhibition, % at 6.6 µM; 1.8% of 330,000 active; in the data active = inhibition mostly above about 38%, no sharp cut-off; inactive = mostly below about 40%;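 note: 0% = agonist challenge alone and 100% = reference antagonist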
* hit, by the source's call; x = not tested or not shown. The list is not random: actives were taken first. Their share in the collection is about 4.6%.

SMILES	TAAR1 antagonist	GPR7 antagonist	CHO parental Ca	TAAR1 ag	OX1R antag-1	OX1R antag-2
Cc1ccc2c(c1)nnn2C1CCN(S(=O)(=O)c2ccc(C(=O)N3C(C)CCCC3C)cc2)CC1 (configuration not stated)	25.5	6.4	55.8*	13.2	59.1*	33.0
O=C(NS(=O)(=O)c1cccc(F)c1)[C@H]1O[C@@H](n2ccc(=O)[nH]c2=O)[C@H](O)[C@@H]1O	-27.7	x	x	1.6	x	x
Cc1cc(C)cc(Cn2c3ccc(NC(=O)NCc4ccc(F)cc4)cc3c(=O)n2C)c1	-0.2	x	x	7.0	x	x
O=C1c2ccccc2-c2nccnc21	9.1	4.1	-3.7	7.3	-8.0	110.6*
CCc1cc2cccc(C)c2nc1SCC(=O)NNC(=O)c1ccco1	-10.6	-5.1	-21.5	13.1	-0.1	69.9*
CC(C)c1c(C(=O)N/N=C/C=C/c2ccccc2)nnn1-c1nonc1N	34.5	5.9	-8.3	41.8*	-14.8	-0.9
O=C(Nc1ccc2c(c1)OCO2)c1c(Cl)nc2sccn12	-8.0	-15.4	-31.0	3.9	-15.7	58.1*
O=C(CCc1nnc2ccc(N3CCCC3)nn12)Nc1ccc(F)c(F)c1	-13.1	-0.2	-7.0	5.3	-11.3	8.7
CC1=C(C)/C(=N\OS(=O)(=O)c2ccc(C)cc2)C=CC1=O	51.7*	60.5*	67.5*	5.6	57.5*	81.6*
C#CCNC(=O)C[C@H]1C[C@@]2(C(=O)OC)C(=C[C@H](C3CCCC3)O[C@@H]2C)N(Cc2ccccc2)C1=O	-0.6	x	x	2.4	x	x
CCOc1ccc(Cn2ccnc2)cc1[N+](=O)[O-]	-9.2	-3.4	-7.6	0.5	-5.7	18.7
c1ccc(CNc2nc(NCc3ccccc3)c3ccccc3n2)cc1	x	74.1*	74.9*	x	89.3*	6.7
Nc1[nH]c(C(=O)c2ccc(Br)cc2)c(-c2ccncc2)c1C(=O)NCCc1c[nH]c2ccccc12	37.6	x	x	8.2	x	x
CCOC(=O)[C@]12CCC=C1N(Cc1ccc(Cl)cc1Cl)C(=O)[C@H](CC(=O)NCc1ccc(C)o1)C2	-20.1	x	x	-0.1	x	x
CCCCC1CC(CSc2ncn[nH]2)OC1=O (configuration not stated)	8.4	1.6	0.0	4.3	-11.7	-0.4
O=C(O)c1cnc(-c2ccccc2)nc1Sc1ccccc1Cl	-24.1	-5.0	-0.1	-0.8	-22.1	56.0*
CCOC(=O)CSc1c(-c2ccc(Cl)cc2)[nH]c2ccccc12	37.5	-11.4	3.0	-0.1	-33.2	25.5
CC(C)[C@@H](C)/C=C/[C@@H](C)[C@H]1CC[C@@H]2[C@]1(C)CCC1[C@]23C=C[C@]2(C[C@@H](O)CC[C@]12C)N(c1ccc(Br)cn1)O3 (some centres not stated)	-20.4	x	x	0.1	x	x
O=C(CN1C2CCCC1CC(NC(=O)c1ccccc1)C2)Nc1ccccc1C(F)(F)F (configuration not stated)	-10.2	-4.7	-12.4	-2.0	-9.7	67.6*
O=C(Nc1ccccc1C(=O)NCC1CC1)c1cccs1	-13.1	x	x	-0.5	x	x
COc1c2ccoc2c(OC[C@@H](O)C(C)(C)OC)c2oc(=O)ccc12	2.5	-5.6	-6.9	1.5	-4.9	10.5
CCN1C(=O)[C@H]2[C@@H](c3ccc(OC)cc3)N[C@]3(CCCN(Cc4ccc(C(F)(F)F)cc4)C3=O)[C@H]2C1=O	-2.4	x	x	1.1	x	x
CC1CC(C)CN(C(=O)c2ccc3c(c2)N(Cc2ccccc2)CCS3)C1 (configuration not stated)	x	-4.7	47.0*	x	-30.2	14.8
COc1ccc(-c2cc(C(=O)NCc3ccc(C(F)(F)F)cc3)[nH]n2)c(C)c1	-13.7	x	x	9.2	x	x
Cc1ccc(-n2nnnc2-c2cnc3ccc(Cl)cc3c2-c2ccccc2)cc1	-11.2	-2.0	-22.7	0.5	-23.2	10.6
SMILES	TAAR1 antagonist	GPR7 antagonist	CHO parental Ca	TAAR1 ag	OX1R antag-1	OX1R antag-2
O=C(N[C@H](C(=O)N1CCC[C@H]1C(=O)NC1CCCC1)C1CCCCC1)c1ccccn1	-15.3	x	x	-0.4	x	x
COc1ccc(C(C)(NC(C)=O)c2nc(-c3ccc(F)c(Cl)c3)cs2)cc1 (configuration not stated)	-3.9	x	x	6.3	x	x
COc1ccc2cc(CN(CC3CCCO3)S(=O)(=O)c3ccccc3)c(=O)[nH]c2c1 (configuration not stated)	3.2	-5.3	-11.9	19.4	-9.4	11.7
CCOc1ccccc1N1C(=O)CN(Cc2ccc(OC)c(OC)c2)C1=S	7.7	3.7	-28.4	4.3	-16.2	55.5*
COc1ccc(OC)c(CN(CC(C)C)S(=O)(=O)c2ccccc2Br)c1	30.9	x	x	2.4	x	x
O=C(NCC(c1cccs1)N1CCOCC1)c1ccccc1NS(=O)(=O)c1ccc(Cl)c([N+](=O)[O-])c1 (configuration not stated)	-6.1	-0.5	-4.4	8.8	-5.6	44.9*
COc1ccc(S(=O)(=O)N2CCCC2CNC(=O)C(=O)NCc2ccccc2)cc1 (configuration not stated)	-3.9	x	-2.7	0.6	-26.4	10.8
O=C(Cc1ccccc1)Nc1nc(-c2ccc(F)c(F)c2)cs1	56.3*	1.8	-6.6	4.9	4.8	15.1
C=CCN=C1NC(CCc2ccccc2)C(C(=O)OC)=C(C)N1Cc1cccc(C(F)(F)F)c1 (configuration not stated)	33.0	x	x	25.3	x	x
O=C(NCc1cccs1)C(NS(=O)(=O)c1cccc2nsnc12)c1ccccc1 (configuration not stated)	-23.0	11.2	-18.4	0.4	-26.8	49.2*
O=C(OCc1nnc(-c2ccc([N+](=O)[O-])cc2)o1)C1CC(=O)N(CCc2ccccc2)C1 (configuration not stated)	4.0	x	-2.1	-3.8	-10.2	59.5*
C/C=C(/C)C(=O)O[C@@H]1c2c(ccc3ccc(=O)oc23)OC(C)(C)[C@@H]1OC(=O)/C(C)=C\C	32.1	-2.1	62.4*	0.5	-10.6	19.4
CCn1cnc2cc(NCc3ccc(N(C)C)cc3)ccc21	-30.8	-10.4	-13.2	1.6	-13.2	17.3
COc1cc(C(=O)c2cc3c(cc2C)OCO3)cc(OC)c1OC	-26.6	x	x	0.1	x	x
O=C(Nc1ccc(Cl)cc1)Nc1ccc(Cl)c(Cl)c1	65.6*	x	79.4*	18.4	84.3*	43.3*
O=C1C(Oc2ccc(Cl)cc2)C(c2ccc3c(c2)OCO3)N1CC1CCCO1 (configuration not stated)	50.3*	4.6	-5.8	13.9	-23.8	18.5
CCCC(=O)N1CCN(c2ccc(NC(=O)c3cccs3)cc2Cl)CC1	8.5	-12.0	-15.4	4.2	-33.5	9.0
CC(C)N1CCc2c(sc(NC(=O)c3ccc([N+](=O)[O-])o3)c2C(N)=O)C1	-11.7	1.1	-11.1	-0.7	-8.6	92.8*
O=C(NNc1c(Cl)cncc1Cl)c1sccc1Cl	-22.0	-11.7	-11.8	1.2	-4.1	3.6
CSc1nc2ccc(NC(=O)c3cccs3)cc2s1	12.5	x	-16.0	2.9	-10.3	37.5*
Cc1cc(C(=O)CSc2nc3ccccc3o2)c(C)n1C1CC1	26.3	9.1	5.8	-1.3	40.7*	33.1

High-throughput results: PubChem BioAssay, The Scripps Research Institute Molecular Screening Center
